ChEMBL document CHEMBL1153955, “Indolylarylsulfones bearing natural and unnatural amino acids. Discovery of potent inhibitors of HIV-1 non-nucleoside wild type and resistant mutant strains reverse transcriptase and coxsackie B4 virus” (J Med Chem, 2009)

Key:
[1] = system: Vesicular stomatitis virus; test: Antiviral activity against VSV in human HEL cells assessed as protection against virus-induced cytopathicity; type: functional, organism-based
Coxsackievirus B4 [2] = test: Antiviral activity against Coxsackievirus B4 in african green monkey Vero cells assessed as protection against virus-induced cytopathicity; type: functional, organism-based; conditions: Enterovirus B
Procedure, shortened: (§1)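 Confluent cell monolayers inoculated with 100 CCID₅₀ virus. After 1-2 h adsorption, residual virus removed and cultures incubated with varying compound concentrations. Cytopathicity scored once it reached completion in untreated infected controls. EC₅₀ = dose reducing virus-induced cytopathogenicity by 50%.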

[3] = system: Respiratory syncytial virus; test: Antiviral activity against RSV Long in human HeLa cells assessed as protection against virus-induced cytopathicity; type: functional, organism-based; procedure, shortened: as §1
Human alphaherpesvirus 1 [4] = test: Antiviral activity against thymidine kinase deficient and acyclovir resistant HSV1 KOS in human HEL cells assessed as protection against virus-induced cytopathicity; type: functional, organism-based; conditions: Human alphaherpesvirus 1, KOS
[5] = target: Human immunodeficiency virus type 1 reverse transcriptase (Human immunodeficiency virus 1, UniProt Q72547); test: Inhibition of HIV1 reverse transcriptase p66/p51
Influenza A virus [6] = test: Antiviral activity against influenza H1N1 virus in MDCK cells assessed as reduction of virus-induced cytopathicity by MTS method; type: functional, organism-based; conditions: Influenza A virus, H1N1, MDCK
Human alphaherpesvirus 2 = test: Antiviral activity against HSV2 G in human HEL cells assessed as protection against virus-induced cytopathicity; type: functional, organism-based; conditions: Human alphaherpesvirus 2, strain G; procedure, shortened: as §1
[7] = Cytotoxicity against african green monkey Vero cells assessed as drug level causing microscopically detectable alteration of normal cell morphology after 3 days; type: cell-based; conditions: chlorocebus sabaeus
Procedure, shortened: (§2)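 Serial compound dilutions added to confluent HeLa or Vero monolayers. MCC = minimum concentration causing microscopically detectable alteration of cell morphology after 3 days of incubation.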

[8] = system: Human immunodeficiency virus 2; test: Antiviral activity against HIV2 ROD in human CEM cells assessed as protection against virus-induced cytopathicity after 4 days; type: functional, organism-based; conditions: Human immunodeficiency virus 2, ROD, CCRF-CEM, 96 h
Procedure, shortened: (§3)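 CEM cells (~3 × 10⁵ cells/mL) infected with ~100 CCID₅₀ per mL of HIV-1 (IIIB) or HIV-2 (ROD), then seeded into wells containing compound dilutions. After 4 days at 37 °C, syncytium (giant cell) formation was examined microscopically. EC₅₀ = concentration protecting CEM cells from HIV cytopathicity by 50%.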

[9] = system: Vesicular stomatitis virus; test: Antiviral activity against VSV in human HeLa cells assessed as protection against virus-induced cytopathicity; type: functional, organism-based
L1210 = test: Antiproliferative activity against mouse L1210 cells after 2 days; type: cell-based; conditions: L1210, 48 h
Procedure, shortened: (§4)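 Cells seeded at 5 × 10⁴ to 7.5 × 10⁴ cells/200 µL with or without serial compound dilutions; incubated at 37 °C for 2 days (L1210) or 3 days (Molt4/C8, CEM). Cell numbers counted with a Coulter counter. CC₅₀ = concentration reducing proliferation by 50% versus untreated controls, read from plots of cell number (% of control) against concentration. Means of at least two independent experiments.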

[10] = Cytotoxicity against human HeLa cells assessed as drug level causing microscopically detectable alteration of normal cell morphology after 3 days; type: cell-based; procedure, shortened: as §2
[11] = Cytotoxicity against feline CRFK cells by MTS assay; type: cell-based, Felis catus; conditions: cat
Influenza B virus [12] = test: Antiviral activity against influenza B virus in MDCK cells assessed as reduction of virus-induced cytopathicity by visual cytopathic effect scoring method; type: functional, organism-based
Human alphaherpesvirus 1 [13] = test: Antiviral activity against HSV1 KOS in human HEL cells assessed as protection against virus-induced cytopathicity; type: functional, organism-based; conditions: Human alphaherpesvirus 1, KOS
Influenza A virus [14] = test: Antiviral activity against influenza H1N1 virus in MDCK cells assessed as reduction of virus-induced cytopathicity by visual cytopathic effect scoring method; type: functional, organism-based
Feline coronavirus = test: Antiviral activity against Feline coronavirus in feline […] cells assessed as inhibition of virus-induced cytopathicity; type: functional, organism-based; conditions: Alphacoronavirus 1
[15] = system: Human immunodeficiency virus 1; test: Antiviral activity against HIV1 3B in human CEM cells assessed as protection against virus-induced cytopathicity after 4 days; type: functional, organism-based; conditions: Human immunodeficiency virus 1, 3B, CCRF-CEM, 96 h; procedure, shortened: as §3
Vaccinia virus = test: Antiviral activity against Vaccinia virus Lederle in human HEL cells assessed as protection against virus-induced cytopathicity; type: functional, organism-based; conditions: Orthopoxvirus vaccinia
Influenza A virus H3N2 [16] = test: Antiviral activity against influenza H3N2 virus in MDCK cells assessed as reduction of virus-induced cytopathicity by visual cytopathic effect scoring method; type: functional, organism-based
Influenza B virus [17] = test: Antiviral activity against influenza B virus in MDCK cells assessed as reduction of virus-induced cytopathicity by MTS method; type: functional, organism-based
[18] = Antiproliferative activity against human Molt4/C8 cells after 3 days; type: cell-based; conditions: MOLT-4, 72 h; procedure, shortened: as §4
Sindbis virus = test: Antiviral activity against Sindbis virus in african green monkey Vero cells assessed as protection against virus-induced cytopathicity; type: functional, organism-based; procedure, shortened: as §1
Human respirovirus 3 = test: Antiviral activity against Parainfluenza virus type 3 in african green monkey Vero cells assessed as protection against virus-induced cytopathicity; type: functional, organism-based; conditions: Human respirovirus 3, Vero; procedure, shortened: as §1
Punta Toro virus = test: Antiviral activity against Punta Toro virus in african green monkey Vero cells assessed as protection against virus-induced cytopathicity; type: functional, organism-based; procedure, shortened: as §1
[19] = target: Human immunodeficiency virus type 1 reverse transcriptase (Human immunodeficiency virus 1, UniProt Q72547, L100I); test: Inhibition of HIV1 reverse transcriptase p66/p51 L100I mutant
Procedure, shortened: (§5)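 Substrate was 0.5 µg poly(rA)/oligo(dT) 10:1 (0.3 µM 3′-OH ends) with 10 µM [³H]dTTP, at 37 °C. Acid-precipitable radioactivity was counted on GF/C filters after TCA washes.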

CCRF-CEM = test: Antiproliferative activity against human CEM cells after 3 days; type: cell-based; conditions: 72 h; procedure, shortened: as §4
[20] = target: Human immunodeficiency virus type 1 reverse transcriptase (Human immunodeficiency virus 1, UniProt Q72547, K103N); test: Inhibition of HIV1 reverse transcriptase p66/p51 K103N mutant; procedure, shortened: as §5
Felid alphaherpesvirus 1 = test: Antiviral activity against Feline herpesvirus in feline […] cells assessed as inhibition of virus-induced cytopathicity; type: functional, organism-based
[21] = system: Mammalian orthoreovirus 1; test: Antiviral activity against Reovirus 1 in african green monkey Vero cells assessed as protection against virus-induced cytopathicity; type: functional, organism-based; conditions: Mammalian orthoreovirus 1, Vero; procedure, shortened: as §1
[22] = target: Human immunodeficiency virus type 1 reverse transcriptase (Human immunodeficiency virus 1, UniProt Q72547, Y181I); test: Inhibition of HIV1 reverse transcriptase p66/p51 Y181I mutant; procedure, shortened: as §5
Influenza A virus H3N2 [23] = test: Antiviral activity against influenza H3N2 virus in MDCK cells assessed as reduction of virus-induced cytopathicity by MTS method; type: functional, organism-based
Coxsackievirus B4 [24] = test: Antiviral activity against Coxsackievirus B4 in human HeLa cells assessed as protection against virus-induced cytopathicity; type: functional, organism-based; conditions: Enterovirus B; procedure, shortened: as §1
[25] = Cytotoxicity against human HEL cells assessed as drug level causing microscopically detectable alteration of normal cell morphology after 3 days; type: cell-based
[26] = Cytotoxicity against MDCK cells assessed as drug level causing microscopically detectable alteration of normal cell morphology; type: cell-based, Canis lupus familiaris; conditions: dog
[27] = Cytotoxicity against MDCK cells by MTS assay; type: cell-based, Canis lupus familiaris; conditions: dog

Compound	EC50 [1] [µM]	EC50 (Coxsackievirus B4 [2]) [µM]	EC50 [3] [µM]	EC50 (Human alphaherpesvirus 1 [4]) [µM]	EC50 (Influenza A virus [6]) [µM]	EC50 (Human alphaherpesvirus 2) [µM]	MCC at 72 h [7] [µM]	EC50 [8] [µM]	EC50 [9] [µM]	IC50 (L1210) [µM]	MCC at 72 h [10] [µM]	CC50 [11] [µM]	EC50 (Influenza B virus [12]) [µM]	EC50 (Human alphaherpesvirus 1 [13]) [µM]	EC50 (Influenza A virus [14]) [µM]	EC50 (Feline coronavirus) [µM]	EC50 [15] [µM]	EC50 (Vaccinia virus) [µM]	EC50 (Influenza A virus H3N2 [16]) [µM]	EC50 (Influenza B virus [17]) [µM]	also measured
Cc1cc(C)cc(S(=O)(=O)c2c(C(=O)NC(C)CS(N)(=O)=O)[nH]c3ccc([N+](=O)[O-])cc23)c1 (stereo not drawn)	> 20	≥ 20	> 20	> 20	> 4	> 20	≥ 20	> 10	≥ 20	20	≥ 20	47.6	> 4	> 20	> 4	> 20	0.0042	> 20	> 4	> 4	IC50 ([5]; read-out: IC50): 0.028 µM; IC50 [18]: 11 µM; EC50 (Sindbis virus): > 20 µM; EC50 (Human respirovirus 3): > 20 µM; EC50 (Punta Toro virus): > 20 µM; IC50 ([19]; read-out: IC50): 0.364 µM; IC50 (CCRF-CEM): 15 µM; IC50 ([20]; read-out: IC50): 3.28 µM; EC50 (Felid alphaherpesvirus 1): > 20 µM; EC50 [21]: > 20 µM; IC50 ([22]; read-out: IC50): 26.2 µM; EC50 (Influenza A virus H3N2 [23]): > 4 µM; EC50 (Coxsackievirus B4 [24]): ≥ 20 µM; MCC at 72 h [25]: ≥ 20 µM; MCC [26]: 20 µM; CC50 [27]: 9.8 µM
Cc1cc(C)cc(S(=O)(=O)c2c(C(=O)NCCS(N)(=O)=O)[nH]c3ccc(Cl)c(F)c23)c1	> 20	> 20	20	> 20	> 4	> 20	100	> 10	> 20	42	100	34.6	> 4	> 20	> 4	> 20	0.0023	> 20	> 4	> 4	IC50 [5]: ND(Insoluble); IC50 [18]: 36 µM; EC50 (Sindbis virus): > 20 µM; EC50 (Human respirovirus 3): > 20 µM; EC50 (Punta Toro virus): > 20 µM; IC50 [19]: ND(Insoluble); IC50 (CCRF-CEM): 31 µM; IC50 [20]: ND(Insoluble); EC50 (Felid alphaherpesvirus 1): > 20 µM; EC50 [21]: > 20 µM; IC50 [22]: ND(Insoluble); EC50 (Influenza A virus H3N2 [23]): > 4 µM; EC50 (Coxsackievirus B4 [24]): 7 µM; MCC at 72 h [25]: 100 µM; MCC [26]: 20 µM; CC50 [27]: 7.4 µM
Cc1cc(C)cc(S(=O)(=O)c2c(C(=O)NC(C)CS(N)(=O)=O)[nH]c3ccc(Br)cc23)c1 (stereo not drawn)	> 4	16	≥ 4	> 4	> 800	> 4	≥ 20	> 10	> 4	11	20	53	> 800	> 4	> 800	> 20	0.0023	> 4	> 800	> 800	IC50 ([5]; read-out: IC50): 0.003 µM; IC50 [18]: 9.3 µM; EC50 (Sindbis virus): > 20 µM; EC50 (Human respirovirus 3): > 20 µM; EC50 (Punta Toro virus): > 20 µM; IC50 ([19]; read-out: IC50): 0.125 µM; IC50 (CCRF-CEM): 12 µM; IC50 ([20]; read-out: IC50): 1.33 µM; EC50 (Felid alphaherpesvirus 1): > 20 µM; EC50 [21]: > 20 µM; IC50 ([22]; read-out: IC50): 8.55 µM; EC50 (Influenza A virus H3N2 [23]): > 800 µM; EC50 (Coxsackievirus B4 [24]): 3 µM; MCC at 72 h [25]: 20 µM; MCC [26]: 4 µM; CC50 [27]: 1.9 µM
